Measured values published in ChEMBL document CHEMBL2380309, “Design, synthesis, and biological evaluation of new 2'-deoxy-2'-fluoro-4'-triazole cytidine nucleosides as potent antiviral agents” (Eur J Med Chem, 2013).

Tests used:
[1] = Cytotoxicity against human MT2 cells by MTT assay; format: cell-based
[2] = system: Human immunodeficiency virus 1; experiment: Antiviral activity against HIV1 expressing VSV glycoprotein plasmid infected in human 293T cells treated 15 mins before viral infection measured after 48 hrs by luciferase reporter gene assay; format: functional, organism-based; details: Human immunodeficiency virus 1, HEK-293T
Summary of the method: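 293T cells plated 6×10⁴/well one hour before infection. Compound preincubated 15 min, then VSVG-pseudotyped env-deficient HIV-1 (pNL4-3.luc.R-E-, from Ca₃(PO₄)₂ co-transfection of 293T) added. Solvent-only control. After 48 h, cells lysed and luciferase activity read by luminometer. EC50 is the mean of at least two independent determinations.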

[3] = system: Hepatitis B virus; experiment: Antiviral activity against HBV infected in human HepG2.2.15 assessed as reduction of viral s-antigen production […] by ELISA; format: functional, organism-based; details: HepG2 2.2.15
[4] = system: Hepatitis B virus; experiment: Antiviral activity against HBV infected in human HepG2.2.15 assessed as reduction of viral e-antigen production […] by ELISA; format: functional, organism-based; details: HepG2 2.2.15
[5] = Cytotoxicity against human HepG2.2.15 cells after 3 days by MTT assay; format: cell-based, HepG2 2.2.15
Summary of the method: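 HepG2.2.15 cells, kept in RPMI 1640 with 10% FBS and G418 at 37°C under 5% CO2, were seeded at 1×10⁵ cells/well and cultured 24 h. They were then exposed to four compound concentrations (5 wells each) for 3 days, with drug-free cells as control. MTT (5 mg/mL) was added for 4 h at 37°C, formazan dissolved in DMSO, and A490 read. Survival was expressed as % of control, and CC50 was taken by Reed-Muench from at least two independent determinations.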

[6] = Selectivity index, ratio of CC50 for human HepG2.2.15 cells to EC50 for HBV infected in human HepG2.2.15 assessed as reduction of viral e-antigen production
[7] = Selectivity index, ratio of CC50 for human MT2 cells to EC50 for HIV1; format: toxicity, cell-based; details: read-out: Ratio CC50/EC50
[8] = Selectivity index, ratio of CC50 for human HepG2.2.15 cells to EC50 for HBV infected in human HepG2.2.15 assessed as reduction of viral s-antigen production

Row | Compound | CC50 [1] | EC50 [2] | EC50 [3] | EC50 [4] | CC50 at 72 h [5] | Ratio CC50/EC50 [6] | selectivity ratio [7] | Ratio CC50/EC50 [8]
1 | Cc1cn([C@H]2C[C@H](N=[N+]=[N-])[C@@H](CO)O2)c(=O)[nH]c1=O [ZIDOVUDINE] | ≥ 25000 nM | 84 nM | – | – | – | – | – | –
2 | Nc1ccn([C@@H]2O[C@@](CO)(n3cc(-c4ccccc4)nn3)[C@@H](O)[C@@H]2F)c(=O)n1 | ≥ 25000 nM | 83 nM | 100 nM | 250 nM | 566000 nM | 2264 | > 278 | –
3 | Nc1ccn([C@@H]2O[C@@](CO)(n3cc(C4CC4)nn3)[C@@H](O)[C@@H]2F)c(=O)n1 | ≥ 25000 nM | 600 nM | 120 nM | 1000 nM | 834000 nM | – | – | –
4 | Nc1ccn([C@@H]2O[C@@](CO)(n3cc(C4(O)CCCC4)nn3)[C@@H](O)[C@@H]2F)c(=O)n1 | ≥ 25000 nM | 1300 nM | – | – | – | – | – | –
5 | Nc1ccn([C@@H]2O[C@@](CO)(n3cc(CC4CCCCC4)nn3)[C@@H](O)[C@@H]2F)c(=O)n1 | ≥ 25000 nM | 4800 nM | – | – | – | – | – | –
6 | CCc1ccc(-c2cn([C@]3(CO)O[C@@H](n4ccc(N)nc4=O)[C@@H](F)[C@@H]3O)nn2)cc1 | ≥ 25000 nM | 600 nM | – | – | – | – | – | –
7 | [N-]=[N+]=N[C@]1(CO)O[C@@H](n2ccc(N)nc2=O)[C@@H](F)[C@@H]1O [RO-0622] | > 10000 nM | 0.3 nM | – | – | – | – | – | –
8 | CC(C)(C)c1cn([C@]2(CO)O[C@@H](n3ccc(N)nc3=O)[C@@H](F)[C@@H]2O)nn1 | ≥ 25000 nM | 80 nM | – | – | – | – | > 278 | –
9 | Nc1ccn([C@@H]2O[C@@](CO)(n3ccnn3)[C@@H](O)[C@@H]2F)c(=O)n1 | ≥ 25000 nM | 90 nM | – | – | – | – | > 278 | –
10 | CCCCc1cn([C@]2(CO)O[C@@H](n3ccc(N)nc3=O)[C@@H](F)[C@@H]2O)nn1 | ≥ 25000 nM | 300 nM | – | – | – | – | – | –
11 | Cc1ccc(-c2cn([C@]3(CO)O[C@@H](n4ccc(N)nc4=O)[C@@H](F)[C@@H]3O)nn2)cc1 | ≥ 25000 nM | 3700 nM | 10 nM | > 1000 nM | 498000 nM | – | – | 49800
